# Yeast eIF2B: GCN4-lacZ reporter reduction in eIF2B-epsilon mutant yeast, primary screen, S. cerevisiae, eIF2B-epsilon R284H, Beta-Glo luminescence | inhibition, % at 25 µM (by protocol) | 0.91% of 27,000 active | AID 688, 2007;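 active means mutant luminescence inhibited past about 50% while wild type luminescence and mutant growth stay under set limits, limit read from the data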
#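 Material – yeast eIF2B-epsilon R284H mutant carrying GCN4–beta-galactosidase fusion · Medium – YPD yeast growth medium · Compound – one concentration, 25 µM, 0.25% DMSO · Times – 16 h at 30 °C exposure · Signal – Beta-Glo luminescence plus absorbance at 595 nm · Read-out – % inhibition of reporter signal and growth versus controls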
# Yeast tox: yeast growth toxicity, wild-type and mutant, primary screen, cytotoxicity control for eIF2B function restoration project, wild-type and eIF2Bepsilon R284H mutant, A595; S. cerevisiae wild-type growth, A595 turbidity, 16 h; growth inhibition, % at 25 µM (by protocol); 0.3% of 30,000 active; AID 685, 2007;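 active means mutant and wild-type yeast strains alike exhibit over 30% growth inhibition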;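 further: 0% = untreated cell controls and 100% = YPD media blanks without cells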
#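 system = S. cerevisiae wild-type or eIF2Bepsilon-R284H mutant strain | buffer or medium = YPD medium | dosing = one dose, 25 µM compound, 0.2% DMSO | schedule = 16 h at 30 °C | measured by = A595 turbidity | evaluation = growth inhibition (%) versus cell controls and blanks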
# * = called active by the depositor; x = no result given. The list is not random: actives were taken first. Their share in the collection is about 1.1%.
SMILES,Yeast eIF2B,Yeast tox
Cc1ccnc2nc(C(=O)Nc3ccc(N4CCOCC4)cc3)nn12,52.6*,23.7
COc1ccc(C2C=C(c3ccc(Cl)cc3)Nc3nc(NC(C)=O)nn32)cc1 (stereo unspecified),1.5,19.4
O=C(CSc1ncccc1C(=O)O)c1ccc2ccccc2c1,-40.3,-7.3
Clc1ccc2c(c1)C(N1CCNCC1)Cc1ccccc1S2 (stereo unspecified),41.0,86.0*
N#Cc1ccc(-c2ccco2)nc1SCc1ccccc1,18.7,-12.3
Cc1coc2c(C)c3oc(=O)c4c(c3cc12)CCC4,7.7,-7.1
O=C(CCC1=NS(=O)(=O)c2ccccc2N1)NC1CCCCCCC1,22.2,-6.4
CCCn1nnc(NC(=O)c2cccc(OCc3ccccc3)c2)n1,x,14.6
CCOC(=O)COc1ccc(S(=O)(=O)NCc2ccncc2)cc1,-1.5,-11.1
CCOC(=O)c1c(NC(=O)CSc2nc3c(c(=O)n(C)c(=O)n3C)n2CC)sc(C)c1C,6.7,-40.9
C=C(C)COc1ccc(-c2ncncc2Oc2ccc(OC)cc2)c(O)c1,8.9,12.0
Cc1ccc(Cn2nnc3c(=O)n(CC(=O)N4CCCc5ccccc54)cnc32)cc1,-4.4,8.9
CCCOC(=O)/C(=C\c1ccc([N+](=O)[O-])o1)NC(=O)c1ccccc1,-0.1,-16.0
CCOC(=O)C1(P(=O)(c2ccccc2)c2ccccc2)CCC1,1.2,23.5
CCCCn1c(SCC(=O)Nc2cc(C)on2)nc2c1c(=O)n(C)c(=O)n2C,x,25.9
COc1ccc(CCNC(=O)c2c[nH]c3ccccc3c2=O)cc1OC,4.5,7.1
CCn1nc(C)c(NC(=O)c2cc(Br)ccc2Cl)c1C,0.7,1.9
CCOC(=O)c1cnn2c(C)cc(-c3ccc(F)cc3)nc12,20.2,12.5
Cc1ccc(C(c2sc3nc(C)nn3c2O)N2CCN(c3ccccc3F)CC2)cc1 (stereo unspecified),-0.2,44.1
CC(C)CCNC(=O)c1cccc(Cl)c1,34.5,-1.0
Cc1ccc(OCCCC(=O)Nc2ccc(S(=O)(=O)Nc3cc(C)on3)cc2)cc1,53.2*,1.7
N#Cc1c(/N=C/c2cc(Br)cs2)sc2c1CCC2,60.1*,0.0
COc1ccc(N/C=C(\C#N)c2nc3ccccc3n2C)c(OC)c1,58.5*,-3.2
CCNC(=O)CC1C(=O)N(c2ccccc2)C(=O)N1CCc1ccc(OC)cc1 (stereo unspecified),14.4,5.1
Nn1c(SCc2nc3ccccn3c2Br)nnc1-c1cccnc1,17.7,4.4
SMILES,Yeast eIF2B,Yeast tox
COC(=O)c1cc2occc2n1CC(=O)Nc1cc(OC)cc(OC)c1,7.4,-27.1
COc1ccc(C2=CSC3=NCCN23)cc1F,64.5*,7.2
COC(=O)c1cc2occc2n1CC(=O)Nc1ccc(OC)c(OC)c1,60.3*,-2.3
C=CCn1c(SCC(=O)OCC)nc2cc(C(=O)NCc3ccco3)ccc2c1=O,x,16.9
C=CCN(C(=O)CCC(=O)O)C1CC(=O)N(c2ccc(OC)cc2)C1=O (stereo unspecified),50.4*,x
CCOCCc1nnc(NC(=O)Cc2ccc(Br)cc2)s1,23.5,6.2
CSc1nnc(-c2ccccc2)o1,2.0,4.2
CCOC(=O)CSc1nc2sc3c(c2c(=O)[nH]1)CCCC3,50.1*,-43.8
CCCCNC(=O)OC1CCS(=O)(=O)C1 (stereo unspecified),55.2*,-15.0
CN1C(=O)NC(c2ccccc2)C2=C1CN(CCc1ccccc1)C2=O (stereo unspecified),-25.3,20.8
O=C(CC1Nc2ccccc2NC1=O)NC1CCCCC1 (stereo unspecified),57.8*,-16.3
CCOC(=O)N1CCN(C(=O)CC(C(=O)N2CCc3ccccc32)n2ccnc2)CC1 (stereo unspecified),0.2,13.1
CCC(=O)Nc1c2c(nn1-c1ccc(C)cc1C)CSC2,52.1*,7.8
O=C(Nc1ccccc1C(=O)O)c1cncc(Br)c1,15.4,11.5
Cc1nc2c(=O)n(C)c(=O)[nH]c2n1Cc1ccccc1,-28.9,x
C=CCN(C(C)=O)C1CC(=O)N(c2ccc(OCCC)cc2)C1=O (stereo unspecified),x,6.2
COc1ccccc1/C=N/n1c(C)nnc1-n1nc(C)cc1C,16.9,7.3
C=CCNc1nc(-c2cccc(OC)c2O)nc2ccccc12,57.0*,-18.7
CCc1nc2scc(-c3cccs3)c2c(=O)o1,-20.1,2.7
Cc1c(C)n(C(=O)CN2CCN(c3ccccn3)CC2)c2ccccc12,-2.9,-10.2
CCc1nnc(NC(=O)CN2CCN(c3ccc(Cl)cc3)CC2)s1,10.8,2.4
c1ccc(SCc2nc(-c3ccccn3)no2)cc1,63.6*,17.6
O=S(=O)(NC1c2cccc3cccc(c23)C1N1CCN(CCO)CC1)c1ccccc1 (stereo unspecified),8.9,5.5
CCOCc1nc(C)c(Cl)c(NS(=O)(=O)c2ccc(N)cc2)n1,x,-1.1
CCCC1CC(C)(c2csc(Nc3ccc(OCC)cc3)n2)OC1=O (stereo unspecified),54.0*,-2.3
SMILES,Yeast eIF2B,Yeast tox
CCOC(=O)COc1ccc(S(=O)(=O)NCc2ccco2)cc1,53.5*,-9.5
Cc1cc(=O)oc2cc(OCC(=O)N3CCCc4ccccc43)ccc12,-7.3,2.9
CC(=O)c1cccc(-n2nnnc2SCC(=O)Nc2cccc(NC(=O)c3ccco3)c2)c1,61.4*,6.9
CCOc1ccc(NC(=O)CC2CC(C)(C)OC2=O)cc1 (stereo unspecified),6.3,3.3
CCSc1nnc(NC(=O)c2csc3c2CCCC3)s1,-2.6,x
COc1ccc(-n2nc(C(=O)Nc3ccc4c(c3)OCO4)c3ccccc3c2=O)c(OC)c1,-17.0,-32.7
Cc1cccc(-c2nnc(NC(=O)c3ccc(Cl)cc3)o2)c1,17.2,57.2*
COc1ccc(Cl)cc1-n1c(N)c(C(N)=O)sc1=S,52.8*,7.9
COc1ccc(C(=O)COC(=O)c2ccc(OC)c(OC)c2)cc1OC,29.9,-16.5
C=CCOC(=O)C1=C(C)Nc2ncnn2C1c1cccs1 (stereo unspecified),22.6,28.6
COc1ccc(OC)c(C(O)c2coc3ccc(O)c(CN4CCOCC4)c23)c1 (stereo unspecified),-20.5,3.3
CN1C(=O)NC(c2ccccc2)C2=C1CN(c1cccc(C(F)(F)F)c1)C2=O (stereo unspecified),52.3*,1.5
O=C(CSc1nc(-c2ccco2)cc(C(F)(F)F)n1)Nc1ccccc1C(F)(F)F,51.5*,-4.0
CC(NC(=O)c1cccs1)C(=O)NC1=NCCS1 (stereo unspecified),23.4,x
CCCCCCn1ccc(=N)cc1,-16.6,-8.1
CCc1ccc2c(c1)C1(NN=C(c3ccc(C)cc3)S1)C(=O)N2 (stereo unspecified),59.7*,x
O=C(Nc1nnc(COc2ccc(Cl)cc2)s1)c1cccs1,50.3*,2.0
Cc1ccc(Oc2ccc(OCC(=O)OC3CCS(=O)(=O)C3)cc2)cc1 (stereo unspecified),6.0,x
Cc1cc(C(=O)Nc2nnc(C3CCCCC3)s2)no1,51.3*,-1.1

# Source: PubChem
